These results are taken from ChEMBL document CHEMBL1122441, “Structure-activity relationships of synthetic antibiotic analogues of anisomycin” (1983).

The structures appear in SMILES notation. In brackets after ≈: the same amount, converted by molar mass.

Assay [1] relates to Actinomyces israelii. Briefly: Antibacterial activity against Actinomyces israelii, activity expressed as inhibitory zone (mm, diameter). In kind it is functional. The method in brief:
(§1)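 Agar diffusion: disks loaded with 0.05 mg drug (stock 1 mg/mL in Me2SO-EtOH 1:9) on brain-heart infusion agar seeded 1:100 with 48-h anaerobe culture grown in thioglycolate broth; incubated anaerobically at 37 °C for 24 h; zone diameter measured in mm.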

The subject of assay [2] is Bacteroides fragilis. Briefly: Antibacterial activity against Bacteroides fragilis, activity expressed as […] inhibitory zone (mm, diameter). In kind it is functional. The method in brief:
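Agar diffusion vs B. fragilis grown in thioglycolate broth: 0.05 mg drug per paper disk (stock 1 mg/mL, Me2SO-EtOH 1:9), brain-heart infusion agar seeded with 48-h culture at 1:100, anaerobic 37 °C, 24 h; zone diameter in mm.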

Assay [3] has as its system Clostridium novyi. Briefly: Antibacterial activity against Clostridium novyi, activity expressed as inhibitory zone (mm, diameter). In kind it is functional. The method in brief: as §1
The test system of assay [4] is Candida albicans. Briefly: Antifungal activity against Candida albicans, activity expressed as […] inhibitory zone (mm, diameter). The format is functional. The method in brief:
(§2)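 Yeast grown in Sabouraud's dextrose broth, 24-h culture seeded 1:100 into agar; paper disks carrying 0.05 mg drug (from 1 mg/mL stock in Me2SO-EtOH 1:9); 37 °C, read after 48 h as zone diameter (mm).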

For assay [5], the system named is Epidermophyton floccosum. Briefly: Antifungal activity against Epidermophyton floccosum, activity expressed as inhibitory zone (mm, diameter). In kind it is functional. The method in brief: (§3)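 Dermatophytes grown in Sabouraud's dextrose broth, 4-5 day cultures seeded 1:100 into agar; disks with 0.05 mg drug (1 mg/mL stock, Me2SO-EtOH 1:9); grown and tested at 28 °C, zone diameter (mm) read after 48 h.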

The subject of assay [6] is Epidermophyton floccosum. Briefly: Antifungal activity against Epidermophyton floccosum, activity expressed as minimum inhibitory concentration (ug/mL). In kind it is functional. The settings on record: Epidermophyton floccosum; read-out: MIC.
Assay [7] relates to Entamoeba histolytica. Briefly: Antiprotozoal activity measured as the conc for 100% inhibition of Entamoeba histolytica. In kind it is functional, organism-based. The method in brief: (§4)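 E. histolytica (J 190) grown 48 h at 37 °C in modified Boeck Drbohlav medium, pooled; 0.6 × 10^6 organisms inoculated into 10 mL medium with drug at 32 to 0.06 µg/mL, incubated 48 h.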
For assay [8], the system named is Entamoeba histolytica. Briefly: Antiprotozoal activity measured as the conc for <[…]% inhibition of Entamoeba histolytica. In kind it is functional, organism-based.
In assay [9] the test system is Cutibacterium acnes. Briefly: Antibacterial activity against Propionibacterium acnes, activity expressed as inhibitory zone (mm, diameter). The format is functional. The method in brief:
as §1

The test system of assay [10] is Saccharomyces cerevisiae. Briefly: Antifungal activity against Saccharomyces cerevisiae, activity expressed as inhibitory zone (mm, diameter). In kind it is functional. A digest of the protocol: as §2
Assay [11] has as its system Saccharomyces cerevisiae. Briefly: Antifungal activity against Saccharomyces cerevisiae, activity expressed as minimum inhibitory concentration (ug/mL). In kind it is functional. The settings on record: Saccharomyces cerevisiae; read-out: MIC.
The test system of assay [12] is Tritrichomonas suis. Briefly: Antiprotozoal activity measured as the conc for <[…]% inhibition of Trichomonas foetus. In kind it is functional, organism-based.
For assay [13], the system named is Tritrichomonas suis. Briefly: Antiprotozoal activity measured as the conc for >95% inhibition of Trichomonas foetus. The format is functional, organism-based. A digest of the protocol: (§5)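 Protozoa grown 48 h (T. vaginalis in TYM 721, T. foetus in TYM 359, E. histolytica J 190 in modified Boeck Drbohlav medium, 37 °C) and pooled; 0.6 × 10^6 organisms into 10-mL tubes with drug 32 to 0.06 µg/mL, 48 h; inhibition scored microscopically against untreated controls as 100, >95, 95-25 or <25%.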

The test system of assay [14] is Streptococcus pyogenes. Briefly: Antibacterial activity against Streptococcus pyogenes C, activity expressed as inhibitory zone (mm, diameter). In kind it is functional. A digest of the protocol:
as §1

Assay [15] relates to Trichomonas vaginalis. Briefly: Antiprotozoal activity measured as the conc for 100% inhibition of Trichomonas vaginalis. In kind it is functional, organism-based. A digest of the protocol: as §5
The subject of assay [16] is Trichomonas vaginalis. Briefly: Antiprotozoal activity measured as the conc for 95-[…]% inhibition of Trichomonas vaginalis. In kind it is functional, organism-based.
In assay [17] the test system is Trichomonas vaginalis. Briefly: Antiprotozoal activity measured as the conc for <[…]% inhibition of Trichomonas vaginalis. The format is functional, organism-based.
The test system of assay [18] is Trichomonas vaginalis. Briefly: Antiprotozoal activity measured as the conc for >95% inhibition of Trichomonas vaginalis. The format is functional, organism-based. A digest of the protocol:
as §5

Assay [19] deals with Trichophyton benhamiae. Briefly: Antifungal activity against Trichophyton mentagrophytes, activity expressed as inhibitory zone (mm, diameter). The format is functional, Arthroderma benhamiae. The method in brief: as §3
Assay [20] concerns Trichophyton benhamiae. Briefly: Antifungal activity against Trichophyton mentagrophytes, activity expressed as minimum inhibitory concentration (ug/mL). The format is functional, Arthroderma benhamiae. The following applies: Trichophyton benhamiae; read-out: MIC.
The test system of assay [21] is Candida albicans. Briefly: Antifungal activity against Candida albicans, activity expressed as minimum inhibitory concentration (ug/mL). The format is functional. The settings on record: Candida albicans; read-out: MIC. A digest of the protocol: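 Tube dilution in Sabouraud's dextrose broth (ca. 3 mL/tube) at 37 °C; inoculum from 24-h yeast culture, 1:1000 in saline. Drug dissolved in Me2SO-EtOH (1:9), stock 3.2 mg/mL; twofold serial dilutions 32 to 0.06 µg/mL. Read after 48 h; MIC = lowest concentration with no visible growth.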

The subject of assay [22] is Entamoeba histolytica. Briefly: Antiprotozoal activity measured as the conc for >95% inhibition of Entamoeba histolytica. In kind it is functional, organism-based. A digest of the protocol: as §4
For assay [23], the system named is Tritrichomonas suis. Briefly: Antiprotozoal activity measured as the conc for 95-[…]% inhibition of Trichomonas foetus. The format is functional, organism-based.
Assay [24] deals with Entamoeba histolytica. Briefly: Antiprotozoal activity measured as the conc for 95-[…]% inhibition of Entamoeba histolytica. In kind it is functional, organism-based.
Assay [25] concerns Tritrichomonas suis. Briefly: Antiprotozoal activity measured as the conc for 100% inhibition of Trichomonas foetus. The format is functional, organism-based. The method in brief:
as §5

A word on the MIC: it is the lowest concentration that inhibits growth of the organism. For `COc1cccc(C[C@H]2NC[C@H](O)[C@H]2OC(C)=O)c1`, the Inhibitory zone in assay [1] worked out at 10 mm; in assay [2], 10 mm; in assay [3] it was 15 mm; in assay [4] it was 0 mm; in [5] it was 8 mm; in [9] it was 12 mm. Also, the Inhibitory zone was 0 mm in assay [10], 0 mm in assay [14] and 10 mm in [19]. In addition, the MIC in assay [6] was above 32 µg/mL; in assay [11], 8 µg/mL (≈ 30.2 µM); in assay [20], above 32 µg/mL; in assay [21] it was above 32 µg/mL. For the same compound, the Concentration in assay [7] worked out at 32 µg/mL; in [8] it was 8 µg/mL; in assay [12], 8 µg/mL; in assay [13], 16 µg/mL; in assay [15], 32 µg/mL; in assay [16], 8 µg/mL. Also, the Concentration stood at 4 µg/mL in [17], 16 µg/mL in assay [18] and 16 µg/mL in assay [22].

As to `COc1ccc(C(c2ccccc2)[C@H]2NC[C@H](O)[C@H]2OC(C)=O)cc1` (stereo partly specified), the Inhibitory zone in [1] was 10 mm; in assay [2], 0 mm; in assay [3], 20 mm; in assay [4], 0 mm; in [5], 10 mm; in assay [9], 18 mm. The Inhibitory zone in assay [10] amounted to 0 mm; in assay [14] it was 13 mm; in [19], 0 mm. Further, the MIC in assay [6], in assay [11], in assay [20] and in assay [21] was above 32 µg/mL in each case. The Concentration in [8] was determined as 32 µg/mL; in assay [23] it was 32 µg/mL; in [12] it was 16 µg/mL; in assay [16], 32 µg/mL; in [17], 16 µg/mL.

Consider `COc1ccc(C[C@H]2NC[C@H](O)[C@H]2OC(C)=O)cc1` (racemic) [ANISOMYCIN], for which the Inhibitory zone in [1] worked out at 0 mm; in assay [2], 0 mm; in assay [3] it was 0 mm; in assay [4], 0 mm; in assay [5] it was 8 mm; in assay [9] it was 0 mm. Moreover, the Inhibitory zone amounted to 10 mm in assay [10], 0 mm in assay [14] and 10 mm in [19]. Further, the MIC is 32 µg/mL (≈ 121 µM) in [6], 0.5 µg/mL (≈ 1.88 µM) in assay [11], 4 µg/mL (≈ 15.1 µM) in [20] and 8 µg/mL (≈ 30.2 µM) in assay [21].

As to `CC(=O)O[C@@H]1[C@@H](O)CN[C@@H]1Cc1ccc(C)cc1`, the Inhibitory zone in assay [1] came out at 0 mm; in [2], 0 mm; in assay [3], 0 mm; in assay [4], 0 mm; in [5], 8 mm; in assay [9], 0 mm. Also, the Inhibitory zone in assay [10] is 0 mm; in assay [14], 0 mm; in [19], 10 mm. The MIC in assay [6] amounted to 16 µg/mL (≈ 64.2 µM); in assay [11], 1 µg/mL (≈ 4.01 µM); in [20], 4 µg/mL (≈ 16 µM); in assay [21], 8 µg/mL (≈ 32.1 µM). Besides, the Concentration amounted to 4 µg/mL in assay [7]; 1 µg/mL in [24]; 16 µg/mL in assay [25]; 1 µg/mL in assay [23]; 0.5 µg/mL in [12]; 4 µg/mL in assay [13]. Besides, the Concentration came out at 8 µg/mL in [15], 2 µg/mL in [16], 4 µg/mL in assay [18] and 2 µg/mL in [22].
